Measurements from different studies.
WD repeat-containing protein 91: WD repeat-containing protein 91 (Homo sapiens, UniProt A4D1P6)
Oprk1: Kappa-type opioid receptor (Oprk1, Mus musculus, UniProt P33534)
SLC6A2: Sodium-dependent noradrenaline transporter (SLC6A2, Homo sapiens, UniProt P23975)
FPR1: fMet-Leu-Phe receptor (FPR1, Homo sapiens, UniProt P21462)
CES2: Cocaine esterase (CES2, Homo sapiens, UniProt O00748)

Compound	target	effect on	action	method	setting	measurement	value
CCn1c(=O)[nH]c2cc(C(=O)NC(c3ccc(F)cc3)c3cnn(C)c3)ccc2c1=O (stereo not shown)	WD repeat-containing protein 91	binding	–	SPR	–	Kd	3 µM
CC(C)[C@@H](CN1CCc2ccccc2C1)NC(=O)c1cccc(-c2ccc(F)cc2)c1	Oprk1	ligand displacement	–	radioligand	–	Ki	13 µM
CCOC(=O)[C@@]12C[C@@H]1[C@@H](n1cnc3c(NCCCCCCc4ccccc4)nc(I)nc31)[C@H](O)[C@@H]2O	SLC6A2	ligand displacement	–	radioligand	–	Ki	5.4 µM
N#Cc1ccc(C[C@H](NC(=O)c2cc3ccc(F)cc3[nH]2)C(=O)N2CCc3ccccc32)cc1	FPR1	calcium signal	agonist	–	–	EC50	23.1 µM
O=C1NC(=O)C(c2ccccc2)(c2ccccc2)N1	CES2	enzyme activity	inhibitor	fluorescence	with preincubation	IC50	> 100 µM
CNc1nc(N[C@@H]2CCc3c(C#N)cccc32)cc(-c2cccc(N3CCCC3)c2)n1	WD repeat-containing protein 91	binding	–	SPR	–	Kd	1 µM
CCOC(=O)[C@@]12C[C@@H]1[C@@H](n1ccc3c(NCCCCc4ccccc4)nc(C#Cc4ccccc4)nc31)[C@H](O)[C@@H]2O	SLC6A2	ligand displacement	–	radioligand	–	Ki	1.5 µM
COc1cc2c(cc1OC)C(=O)/C(=C/c1ccc3ccccc3c1)C2	CES2	enzyme activity	inhibitor	fluorescence	with preincubation	IC50	10.4 µM
O=C(CCNC(=O)CNC(=O)CC(c1ccccc1)(c1ccccc1)c1ccccc1)NC[C@@H]1CCCN(Cc2ccc(F)nc2)C1	Muscarinic acetylcholine receptor M5 (CHRM5, Homo sapiens, UniProt P08912)	ligand displacement	–	radioligand	cell membranes	IC50	> 30 µM
COc1cc2c(cc1OC)C(=O)/C(=C/c1ccccc1N1CCCC1)C2	CES2	enzyme activity	inhibitor	fluorescence	with preincubation	IC50	0.72 µM
Cc1cccc(-c2nnc(N[C@@H](Cc3ccc(C#N)cc3)C(=O)N3CCc4ccccc43)o2)c1	FPR1	calcium signal	agonist	–	–	EC50	19.4 µM
COc1cc([C@@H]2c3cc4c(cc3[C@@H](O[C@@H]3O[C@@H]5CO[C@@H](C)O[C@H]5[C@H](O)[C@H]3O)[C@H]3COC(=O)[C@H]23)OCO4)cc(OC)c1O	CES2	enzyme activity	inhibitor	fluorescence	with preincubation	IC50	> 100 µM
CC(C)[C@@H](CN1CCc2ccccc2C1)NC(=O)c1c(Cl)cncc1Cl	Oprk1	ligand displacement	–	radioligand	–	Ki	39.7 µM
CCOC(=O)[C@@]12C[C@@H]1[C@@H](n1cnc3c(NCCCCCc4ccccc4)nc(C#Cc4ccc(Cl)s4)nc31)[C@H](O)[C@@H]2O	SLC6A2	ligand displacement	–	radioligand	–	Ki	0.82 µM
NCC(=O)O	ltaA (Aeromonas jandaei, UniProt O07051)	binding	–	absorbance	–	Kd	11000 µM
CCOC(=O)[C@@]12C[C@@H]1[C@@H](n1cnc3c(NCCCCCc4ccccc4)nc(I)nc31)[C@H](O)[C@@H]2O	SLC6A2	ligand displacement	–	radioligand	–	Ki	4.6 µM
COc1cc2c(cc1OC)C(=O)/C(=C/c1ccc(C)c(C)c1)C2	CES2	enzyme activity	inhibitor	fluorescence	with preincubation	IC50	> 100 µM
OC[C@@]12C[C@@H]1[C@@H](n1cnc3c(NCCCCCCc4ccccc4)nc(I)nc31)[C@H](O)[C@@H]2O	SLC6A2	ligand displacement	–	radioligand	–	Ki	1.4 µM
CC(C)[C@H](CN1CCc2ccccc2C1)NC(=O)c1ccc([N+](=O)[O-])s1	Oprk1	ligand displacement	–	radioligand	–	Ki	9.3 µM
